An excerpt weighted towards active compounds, which were near 4.2% of everything screened.
Hep lipid drop: inhibitors of hepatocyte lipid droplet formation, primary screen, imaging, high-throughput imaging, BODIPY stain; actives 0.4% (n = 240,000); inhibition, % at 6.5 µM; AML12 mouse hepatocytes, oleate lipid droplets;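 active = lipid droplet intensity inhibited by at least 50%, with more than 500 cells counted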
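Material – AML12 mouse liver cells · Also added – oleate loading, 100 µM · Compound dosing – 6.5 µM single-point dosing · Times – overnight treatment with compound plus oleate · Measured by – fluorescence imaging, 20x objective, two fields per well · Read-out – percent inhibition of filter-corrected integrated lipid droplet intensity per well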
TMEM16A inh: TMEM16A chloride channel inhibitors, primary screen, cell-based, HTS. actives 1.2% (n = 310,000). HEK293 TMEM16A/YFP iodide influx fluorescence, ionomycin. Anoctamin-1 (Mus musculus), Q8BHY3. normalized B-score (activity score, 25-100; higher = stronger inhibition) at 10 µM;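 active = ratio plate-corrected score three or more library SD toward inhibition, starting fluorescence score within five deviations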;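 note: score derived from kinetic fluorescence span divided by baseline fluorescence per well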
CHOP UPR activ: activators of apoptotic CHOP UPR arm, primary screen, cell-based, CHO-CHOP luciferase reporter, luminescence, uHTS; activation, % at 10 µM; actives 0.34% (n = 330,000); UPR activation; percent of tunicamycin response over DMSO baseline; AID 449763, 2010;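 active = at 10 µM dose, activation of 40% or more, normalized to positive control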
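Material: CHO-CHOP cells, stable luciferase reporter of PERK-eIF2a-CHOP signalling; quantity: 500 reporter cells seeded per well; buffer or medium: F12 medium containing 10% fetal bovine serum; compound: one dose, 10 µM in 0.5% DMSO; incubation: 6 h compound treatment, 37 °C; measured by: Steady-Glo luciferase luminescence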
UPR XBP1 act: activators of adaptive XBP1 UPR arm, primary screen, cell-based, CHO-XBP1 luciferase reporter, luminescence, uHTS; IRE1-XBP1 UPR activation; percent of tunicamycin response, DMSO as zero; actives 0.33% (n = 330,000); activation, % at 20 µM;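 active = versus positive control, 20 µM dose yields 30% or more activation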
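assay system = CHO-XBP1 luciferase reporter cells | amount = 1000 cells/well | buffer or medium = F12 plus 10% FBS | compound dosing = single point, 20 µM final compound, 1% DMSO | incubation = 16-18 h cell attachment at 37 °C, then 6 h compound exposure | detection = Steady-Glo luminescence read | controls = tunicamycin 10 µg/mL and vehicle-only wells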
TMEM16A act: TMEM16A chloride channel activators or potentiators, primary screen, cell-based, HTS; Anoctamin-1 (Mus musculus), Q8BHY3; AID 623877, 2012; HEK293 TMEM16A/YFP-H148Q/I152L, iodide quench fluorescence; stronger effect = lower value; actives 0.3% (n = 340,000); B-score at 10 µM;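 active = fluorescence-ratio B-score plate-corrected deviation score at least 3 library SD below zero, with starting fluorescence score within 5 deviations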;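 note: channel opened by trigger with iodide after compound preincubation; score built on the fluorescence ratio of max minus min over baseline; more negative score means more quench and so TMEM16A activation or potentiation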
CHOP inhibitor: inhibitors of CHOP promoter induction, primary screen, cell-based, unfolded protein response, luciferase reporter. actives 3.8% (n = 220,000). CHO-K1 CHOP-promoter luciferase, tunicamycin-induced, 15-18 h. inhibition, % at 10 µM;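 active = compounds that reduced the stress-induced luciferase reporter signal by more than about 70% of percent inhibition, limit read from the data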
Of the large screens only hits and unclear results are named; the others gave an inactive call.

O=C(NC(Cc1ccccc1)C(=O)O)/C(=C/c1ccc(Cl)cc1)NC(=O)c1ccco1 (stereo not given)	none (no result: CHOP inhibitor)
CCN(CC)C(=O)CN(c1ccc(F)c(Cl)c1)S(C)(=O)=O	CHOP inhibitor 76
O=C1C(F)=CC(COC(c2ccccc2)(c2ccccc2)c2ccccc2)OC1n1cc(F)c(=O)[nH]c1=O (stereo not given)	TMEM16A act -13 (no result: Hep lipid drop, TMEM16A inh, CHOP UPR activ, UPR XBP1 act, CHOP inhibitor)
Cn1c(N/N=C2\CCCc3ccccc32)nc2c1c(=O)n(Cc1ccc(F)cc1)c(=O)n2C	CHOP inhibitor 83 (no result: TMEM16A inh, CHOP UPR activ, UPR XBP1 act)
COc1cc(/C=C2/CC/C(=C/c3ccc(O)c(OC)c3)C2=O)ccc1O	TMEM16A act -12.9
COc1ccc(N=N/C(=C\O)C(=O)c2cccs2)cc1	CHOP inhibitor 72
O=C(COC(=O)c1ccccc1C(F)(F)F)NC(=O)NCc1ccco1	none (no result: Hep lipid drop, TMEM16A inh, CHOP inhibitor)
Cc1ccccc1CCN1CCCC(CN(C)C(=O)C(=O)c2ccco2)C1 (stereo not given)	none (no result: CHOP inhibitor)
CC(C)C(c1nnnn1C1CCCCC1)N1CCc2ccccc2C1 (stereo not given)	none (no result: Hep lipid drop)
CCCCCc1ccc(OCCCC[n+]2ccc(C)cc2)c(CCCCC)c1	TMEM16A inh 100, CHOP inhibitor 75
O=C(COC(=O)CSc1ccc(Cl)cc1)Nc1ccc2[nH]c(=O)[nH]c2c1	none (no result: Hep lipid drop, TMEM16A inh, CHOP inhibitor)
Cc1nn(-c2ccc(F)cc2)c(Cl)c1/C=N/NC(=O)c1cccs1	CHOP inhibitor 93
O=C(Cn1cnc2c(cnn2-c2ccc(Cl)cc2)c1=O)N1CCN(c2ccccc2)CC1	CHOP inhibitor 91
O=C(NCC1CCCO1)C1CCCN(Cc2cnn(-c3ccccc3)c2-n2cccc2)C1 (stereo not given)	TMEM16A act -25
COc1ccccc1Oc1ccc(S(=O)(=O)N2CCCCC2)cc1NC(=O)CCNC(C)=O	none (no result: CHOP inhibitor)
CCOc1ccccc1N1CCN(C(=O)c2c(Cl)cnn2C)CC1	none (no result: CHOP inhibitor)
COc1ccc(CCNC(=O)c2ccc(N3CCCC3=O)cc2)cc1	none
Fc1cccc(Nc2nc3ccccc3n3nnnc23)c1	CHOP inhibitor 87.4 (no result: Hep lipid drop)
OCCN(Cc1ccccc1)Cc1ccc(C(F)(F)F)cc1	CHOP inhibitor 91.4
CCC1(c2ccc(F)cc2)NC(=O)N(CC(=O)NCC(=O)Nc2cccc(C)c2C)C1=O (stereo not given)	TMEM16A inh 25 (no result: Hep lipid drop, CHOP inhibitor)
CCCCCCOC(=O)C[N+](C)(C)CCOC1CC2CCC1(C)C2(C)C (stereo not given)	none
N#Cc1cn(CCOc2ccccc2F)c2ccccc12	CHOP inhibitor 74
COc1cc(/C=C/C(=O)c2ccc(NS(=O)(=O)c3ccc(C)cc3)cc2)cc(OC)c1O	TMEM16A act -5.14 (no result: CHOP UPR activ, UPR XBP1 act)
NCCCC[C@@H](C(=O)N1CCNCC1)n1cc([C@@H](N)CC(N)=O)nn1	none (no result: Hep lipid drop, CHOP inhibitor)
Cc1cc(C)c2nc(SC(C)C(=O)NCC(=O)Nc3ccc(F)c(F)c3F)cc(C)c2c1 (stereo not given)	CHOP inhibitor 92
Nc1cc(N)nc(SCCOc2ccccc2)n1	none (no result: Hep lipid drop)
CCCOC(=O)c1ccc(Oc2c(-c3ccc(OC)cc3O)n[nH]c2C)cc1	CHOP inhibitor 91 (no result: Hep lipid drop)
COc1ccc(NC(=O)Nc2nnc(-c3cccs3)s2)cc1	CHOP inhibitor 88
COc1cccc(CN(CC2CCCO2)S(=O)(=O)c2ccc(-n3cnnn3)c(OC)c2)c1 (stereo not given)	none
Cc1ccc2nc(-c3ccncc3)cc(-c3ccccc3)c2c1	none (no result: Hep lipid drop)
CCOc1cccc(C(=O)NC2=NCCS2)c1	none (no result: CHOP inhibitor)
CCn1c(SCc2nc3scc(-c4ccccc4)c3c(=O)[nH]2)nnc1-c1cccs1	TMEM16A inh 100
S=C(NC1CCCCC1)NC1CC2CCC(C1)N2Cc1ccccc1 (stereo not given)	none
CCC(c1nnnn1Cc1ccco1)N1CCN(c2cc(Cl)ccc2C)CC1 (stereo not given)	none (no result: Hep lipid drop)

Screening results as filed in PubChem BioAssay.
